According to ChEMBL document CHEMBL2417536, “New pyridazine-fluorine derivatives: synthesis, chemistry and biological activity. Part II” (2013):
Values after ≈ are worked out from the molar mass of the structure shown.

Key:
[1] = tested on: Kocuria rhizophila; test: Antibacterial activity against Sarcina luteus ATCC 9341 assessed as growth inhibition at 4 mg/disc after 24 hrs by disc diffusion assay; type: functional, DC2201
Summary of the method: (§1)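 Disc diffusion. Suspension at 0.5 McFarland mixed 1/10 into Mueller Hinton agar. 5 mm sterile filter-paper discs, set in stainless steel cylinders, moistened with compound in chloroform at 4 mg/disc. Plates incubated 24 h at 30 °C; inhibition zone diameter (mm, mean) measured.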

[2] = tested on: Staphylococcus aureus; test: Antibacterial activity against Staphylococcus aureus ATCC 25923 assessed as growth inhibition at 4 mg/disc after 24 hrs by disc diffusion assay; type: functional; summary of the method: as §1
[3] = tested on: Bacillus subtilis; test: Antibacterial activity against Bacillus subtilis assessed as growth inhibition after 24 hrs by broth microdilution assay; type: functional
Summary of the method: (§2)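 Broth microdilution in Mueller Hinton broth. Inoculum adjusted to 0.5 McFarland. Compounds dissolved in 50% DMSO at 250 mg/mL (stock), then two-fold serial dilutions over 250 to 0.12 mg/mL. Further broth plus 5 µL inoculum added per well. Incubated 24 h at 37 °C, screened twice per organism. MIC is the lowest concentration with no visible growth; chloramphenicol MIC expressed in µg/mL.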

[4] = tested on: Candida albicans; test: Antifungal activity against Candida albicans ATCC 10231 assessed as growth inhibition at 4 mg/disc after 48 hrs by disc diffusion assay; type: functional
Summary of the method: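 Candida albicans suspension at 0.5 McFarland mixed 1/10 into Sabouraud agar. 5 mm filter-paper discs in steel cylinders, loaded with compound in chloroform at 4 mg/disc; nystatin control at 100 µg/disc. Incubated 48 h at 28 °C; inhibition zone diameter (mm) measured.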

[5] = tested on: Kocuria rhizophila; test: Antibacterial activity against Sarcina luteus ATCC 9341 assessed as growth inhibition after 24 hrs by broth microdilution assay; type: functional; details: DC2201, 24 h; summary of the method: as §2
[6] = tested on: Pseudomonas aeruginosa; test: Antibacterial activity against Pseudomonas aeruginosa ATCC 27853 assessed as growth inhibition at 4 mg/disc after 24 hrs by disc diffusion assay; type: functional; summary of the method: as §1
[7] = tested on: Escherichia coli; test: Antibacterial activity against Escherichia coli ATCC 25922 assessed as growth inhibition at 4 mg/disc after 24 hrs by disc diffusion assay; type: functional; summary of the method: as §1
[8] = tested on: Staphylococcus aureus; test: Antibacterial activity against Staphylococcus aureus ATCC 25923 assessed as growth inhibition after 24 hrs by broth microdilution assay; type: functional; details: ATCC 25923, 24 h; summary of the method: as §2
[9] = tested on: Bacillus subtilis; test: Antibacterial activity against Bacillus subtilis assessed as growth inhibition at 4 mg/disc after 24 hrs by disc diffusion assay; type: functional; summary of the method: as §1
[10] = tested on: Staphylococcus aureus; test: Antibacterial activity against Staphylococcus aureus ATCC 25923 assessed as growth inhibition at 30 ug/disc after 24 hrs by disc diffusion assay; type: functional; details: ATCC 25923, 24 h, read-out: DIZ
Summary of the method: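 Disc diffusion. A 0.5 McFarland bacterial suspension was mixed 1/10 with Mueller Hinton agar. Sterile 5 mm filter paper discs, set in sterile steel cylinders, were loaded at 30 µg/disc (the reference antibiotic dose; test compounds were 4 mg/disc in chloroform). Plates were incubated 24 h at 30 °C, and the inhibition zone diameter (mm, mean) was measured.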

[11] = tested on: Kocuria rhizophila; test: Antibacterial activity against Sarcina luteus ATCC 9341 assessed as growth inhibition at 30 ug/disc after 24 hrs by disc diffusion assay; type: functional; details: DC2201, 24 h, read-out: DIZ
Summary of the method: (§3)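 Chloramphenicol control discs at 30 µg/disc on Mueller Hinton agar seeded 1/10 with 0.5 McFarland suspension. Incubated 24 h at 30 °C; inhibition zone diameter (mm) read.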

[12] = tested on: Escherichia coli; test: Antibacterial activity against Escherichia coli ATCC 25922 assessed as growth inhibition at 30 ug/disc after 24 hrs by disc diffusion assay; type: functional; details: ATCC 25922, 24 h, read-out: DIZ; summary of the method: as §3
[13] = tested on: Bacillus subtilis; test: Antibacterial activity against Bacillus subtilis assessed as growth inhibition at 30 ug/disc after 24 hrs by disc diffusion assay; type: functional; details: read-out: DIZ; summary of the method: as §3
[14] = tested on: Pseudomonas aeruginosa; test: Antibacterial activity against Pseudomonas aeruginosa ATCC 27853 assessed as growth inhibition at 30 ug/disc after 24 hrs by disc diffusion assay; type: functional; details: ATCC 27853, 24 h, read-out: DIZ; summary of the method: as §3

MIC [3]	MIC [5]	MIC [8]	Compound	diameter of the inhibition zone (DIZ) [1]	diameter of the inhibition zone (DIZ) [2]	diameter of the inhibition zone (DIZ) [4]	diameter of the inhibition zone (DIZ) [6]	diameter of the inhibition zone (DIZ) [7]	diameter of the inhibition zone (DIZ) [9]	zone of inhibition at 30 µg/disc [10]	zone of inhibition at 30 µg/disc [11]	zone of inhibition at 30 µg/disc [12]	zone of inhibition at 30 µg/disc [13]	zone of inhibition at 30 µg/disc [14]
200 µg/mL (≈ 526 µM)	90 µg/mL (≈ 237 µM)	4200 µg/mL (≈ 11000 µM)	CCOC(=O)[C@H]1[C@H](C(F)(F)F)[C@@H]2C=CC=NN2[C@H]1C(=O)c1ccc(C)cc1	61 mm	29 mm	31 mm	21 mm	27 mm	38 mm	–	–	–	–	–
–	–	–	O=C(OCC(F)(F)F)[C@H]1C[C@H](C(=O)c2ccc(Cl)cc2)N2N=CC=C[C@@H]12	58 mm	30 mm	37 mm	20 mm	35 mm	33 mm	–	–	–	–	–
–	–	–	CCOC(=O)[C@H]1[C@H](C(F)(F)F)[C@@H]2C=CC=NN2[C@H]1C(=O)c1ccc(F)cc1	58 mm	28 mm	29 mm	21 mm	31 mm	38 mm	–	–	–	–	–
180 µg/mL (≈ 491 µM)	110 µg/mL (≈ 300 µM)	3800 µg/mL (≈ 10400 µM)	Cc1ccc(C(=O)[C@H]2C[C@H](C(=O)OCC(F)(F)F)[C@@H]3C=CC=NN23)cc1	59 mm	30 mm	30 mm	20 mm	28 mm	39 mm	–	–	–	–	–
–	–	–	CCOC(=O)c1c(C(F)(F)F)c2cccnn2c1C(=O)c1ccc(Cl)cc1	44 mm	29 mm	26 mm	18 mm	42 mm	38 mm	–	–	–	–	–
–	–	–	O=C(OCC(F)(F)F)[C@H]1C[C@H](C(=O)c2ccc(F)cc2)N2N=CC=C[C@@H]12	55 mm	28 mm	27 mm	19 mm	26 mm	31 mm	–	–	–	–	–
220 µg/mL (≈ 585 µM)	100 µg/mL (≈ 266 µM)	160 µg/mL (≈ 425 µM)	CCOC(=O)c1c(C(F)(F)F)c2cccnn2c1C(=O)c1ccc(C)cc1	60 mm	49 mm	32 mm	19 mm	40 mm	36 mm	–	–	–	–	–
–	–	–	CCOC(=O)c1c(C(F)(F)F)c2cccnn2c1C(=O)c1ccc(F)cc1	41 mm	30 mm	29 mm	16 mm	34 mm	31 mm	–	–	–	–	–

Compound	MIC [3]	MIC [5]	MIC [8]	diameter of the inhibition zone (DIZ) [1]	diameter of the inhibition zone (DIZ) [2]	diameter of the inhibition zone (DIZ) [4]	diameter of the inhibition zone (DIZ) [6]	diameter of the inhibition zone (DIZ) [7]	diameter of the inhibition zone (DIZ) [9]	zone of inhibition at 30 µg/disc [10]	zone of inhibition at 30 µg/disc [11]	zone of inhibition at 30 µg/disc [12]	zone of inhibition at 30 µg/disc [13]	zone of inhibition at 30 µg/disc [14]
O=C(N[C@H](CO)[C@H](O)c1ccc([N+](=O)[O-])cc1)C(Cl)Cl [CHLORAMPHENICOL]	0.25 µg/mL (≈ 0.774 µM)	0.25 µg/mL (≈ 0.774 µM)	0.25 µg/mL (≈ 0.774 µM)	–	–	–	–	–	–	25 mm	30 mm	29 mm	25 mm	19 mm
